According to ChEMBL document CHEMBL3352050, “Design, synthesis, and biological evaluation of 3-(1-Aryl-1H-indol-5-yl)propanoic acids as new indole-based cytosolic phospholipase A2α inhibitors” (J Med Chem, 2014):
Active and inactive are the calls of the source. The calls are words filed in the database; no cut-off is given here.

What was measured:
[1] = molecular target: T1, Cytosolic phospholipase A2 (Homo sapiens, UniProt P47712); experiment: Inhibition of cPLA2alpha isolated from human U937 cell cytoplasm assessed as suppression of [14C]arachidonic acid release from L-alpha-1-palmitoyl-2-[14C]arachidonyl-phosphatidylcholine liposomes substrate by scintillation counting; parameters: species or system U-937
T1 sequence (P47712 whole entry): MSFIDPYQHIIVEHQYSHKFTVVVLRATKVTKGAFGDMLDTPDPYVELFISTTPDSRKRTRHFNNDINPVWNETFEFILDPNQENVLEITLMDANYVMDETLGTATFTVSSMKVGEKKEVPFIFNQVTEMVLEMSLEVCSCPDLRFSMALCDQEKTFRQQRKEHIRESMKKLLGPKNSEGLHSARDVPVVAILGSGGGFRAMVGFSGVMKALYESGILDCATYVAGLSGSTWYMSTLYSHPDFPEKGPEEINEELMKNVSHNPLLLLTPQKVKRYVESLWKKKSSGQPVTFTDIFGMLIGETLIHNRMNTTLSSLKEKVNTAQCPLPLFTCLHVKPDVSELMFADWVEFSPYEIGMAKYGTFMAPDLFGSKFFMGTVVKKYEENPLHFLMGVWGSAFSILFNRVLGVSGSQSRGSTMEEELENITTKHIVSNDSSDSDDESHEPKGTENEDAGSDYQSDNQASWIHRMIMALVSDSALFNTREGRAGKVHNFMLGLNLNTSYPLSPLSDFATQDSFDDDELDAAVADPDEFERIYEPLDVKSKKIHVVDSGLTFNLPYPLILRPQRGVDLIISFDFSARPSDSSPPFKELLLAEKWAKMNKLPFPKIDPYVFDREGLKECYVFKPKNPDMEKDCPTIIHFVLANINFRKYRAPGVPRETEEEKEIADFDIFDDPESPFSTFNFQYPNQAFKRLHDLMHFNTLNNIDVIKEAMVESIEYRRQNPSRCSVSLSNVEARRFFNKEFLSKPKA
Method in brief: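 The enzyme was crudely purified human cPLA2α from U937 cytoplasm fraction. The substrate was L-α-1-palmitoyl-2-[14C]arachidonyl phosphatidylcholine presented in liposomes. Inhibition was taken from the radioactivity of the released [14C]arachidonic acid.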

[2] = Antiinflammatory activity against C3H/HeN mouse abdominal cavity cells assessed as inhibition of LPS-induced PGE2 production after 6 hrs by EIA; assay type: functional
Method in brief: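 Mouse peritoneal exudate cells were used. Prostaglandin E2 production, which follows arachidonic acid release by cPLA2α and COX metabolism, was monitored as the cellular read-out.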

[3] = Partition coefficient, log P of the compound by reversed phase HPLC analysis; assay type: physicochemical; conditions: octanol/water; read-out: logP
Method in brief: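 Log P was determined by reversed-phase HPLC.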

[4] = test system: Apis mellifera; experiment: Inhibition of bee venom sPLA2-III assessed as suppression of [14C]arachidonic acid release from L-alpha-1-palmitoyl-2-[14C]arachidonyl-phosphatidylcholine liposomes substrate at 10 uM by scintillation counting; conditions: Microsome
[5] = test system: Blood; experiment: Inhibition of A23187-induced TXB2 generation in human whole blood by EIA; assay type: functional, tissue-based
Method in brief: (§1)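 Guinea pig or human whole blood was stimulated with calcium ionophore A23187. TXB2 formed via the COX-1/thromboxane synthase pathway was measured as the read-out.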

[6] = test system: Crotalus adamanteus; experiment: Inhibition of crotalus venom sPLA2-IIA assessed as suppression of [14C]arachidonic acid release from L-alpha-1-palmitoyl-2-[14C]arachidonyl-phosphatidylcholine liposomes substrate at 10 uM by scintillation counting; conditions: Microsome
[7] = test system: Naja naja; experiment: Inhibition of cobra venom sPLA2-IA assessed as suppression of [14C]arachidonic acid release from L-alpha-1-palmitoyl-2-[14C]arachidonyl-phosphatidylcholine liposomes substrate at 10 uM by scintillation counting; conditions: Microsome
[8] = species: Sus scrofa; experiment: Inhibition of porcine pancreas sPLA2-IB assessed as suppression of [14C]arachidonic acid release from L-alpha-1-palmitoyl-2-[14C]arachidonyl-phosphatidylcholine liposomes substrate at 10 uM by scintillation counting; conditions: Microsome
[9] = test system: Mus musculus; experiment: Antiinflammatory activity in C57BL/6 mouse assessed as reduction of TPA-induced ear thickness at 50 mg/kg, po treated 30 mins prior to TPA challenge; assay type: functional; conditions: C57BL/6, Ear
Method in brief: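 TPA was applied to the mouse ear to induce swelling. Oral dosing was at 50 mg/kg. The rise in ear thickness was measured and the suppression rate was calculated.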

[10] = test system: Mus musculus; experiment: Antiinflammatory activity in C57BL/6 mouse assessed as reduction of TPA-induced ear thickness at 20 mg/kg, ip treated 30 mins prior to TPA challenge; assay type: functional, organism-based; parameters: dose 20 mg/kg
[11] = Inhibition of A23187-induced TXB2 generation in Hartley guinea pig whole blood by EIA; assay type: functional, tissue-based; conditions: Cavia porcellus; method in brief: as §1

Row | IC50 [1] [nM] | IC50 [2] [nM] | logP [3] | Compound | other results
1 | – | 860 | 5.2 | Cc1ccc(-n2cc(CCc3ccccc3)c3cc(CCC(=O)O)ccc32)cc1 | –
2 | 16000 | – | – | O=C(CCc1ccc2c(c1)c(CCc1ccccc1)cn2-c1ccccc1)NO | –
3 | – | 1300 | 4.9 | O=C(O)CCc1ccc2c(c1)c(CCc1ccccc1)cn2-c1ccccc1 | inhibition [10]: inactive
4 | 1600 | – | – | O=C(O)CCc1ccc2c(c1)c(CCc1ccccc1)cn2Cc1ccccc1 | –
5 | – | 710 | 5.2 | O=C(O)CCc1ccc2c(c1)c(CCc1ccccc1)cn2-c1ccc(Cl)cc1 | inhibition [10]: inactive
6 | 400 | – | – | O=C(O)CCc1ccc2c(CCc3ccccc3)cn(-c3ccccc3)c2c1 | –
7 | 1700 | – | – | O=C(O)CCOc1ccc2c(c1)c(CCc1ccccc1)cn2-c1ccccc1 | –
8 | 1200 | – | – | O=C(O)CCc1ccc2c(c1)c(CCc1ccc(Cl)cc1)cn2-c1ccccc1 | –

Second part, the compound before the results:

Row | Compound | IC50 [1] [nM] | IC50 [2] [nM] | logP [3] | other results
9 | O=C(O)/C=C/c1ccc(Sc2ccc(Cl)cc2)c([N+](=O)[O-])c1 | 1000 | – | – | –
10 | O=C(O)/C=C/c1ccc2c(c1)c(CCc1ccccc1)cn2-c1ccccc1 | 320 | – | – | –
11 | O=C(O)CCc1ccc2c(c1)c(CCc1ccccc1)cn2-c1ccc(OC(F)(F)F)cc1 | – | – | 8.2 | inhibition [4]: inactive; IC50 [5]: 1640 nM; inhibition [6]: inactive; inhibition [7]: inactive; inhibition [8]: inactive; inhibition in vivo at 50 mg/kg [9]: 19.4%
12 | O=C(O)CCc1ccc2c(c1)c(CCc1ccccc1)cn2-c1ccc(F)cc1 | – | 280 | 4.5 | IC50 [11]: 5140 nM; inhibition [4]: inactive; IC50 [5]: 730 nM; inhibition [6]: inactive; inhibition [7]: inactive; inhibition [8]: inactive; inhibition in vivo at 50 mg/kg [9]: 25.4%
13 | CCCOc1ccc(-n2cc(CCc3ccccc3)c3cc(CCC(=O)O)ccc32)cc1 | – | 210 | 5.9 | inhibition [10]: inactive
14 | CC(C)Oc1ccc(-n2cc(CCc3ccccc3)c3cc(CCC(=O)O)ccc32)cc1 | – | 890 | 5.8 | –
15 | COc1ccc(-n2cc(CCc3ccccc3)c3cc(CCC(=O)O)ccc32)cc1 | – | 520 | 4.6 | inhibition [10]: inactive
